# Measurements collected from several papers.
# Protocols differ between the studies behind these lines.
# Target: Ephrin type-A receptor 1 (EPHA1, Homo sapiens, UniProt P21709)
# Sequence (P21709 26-976, as in one of the studies): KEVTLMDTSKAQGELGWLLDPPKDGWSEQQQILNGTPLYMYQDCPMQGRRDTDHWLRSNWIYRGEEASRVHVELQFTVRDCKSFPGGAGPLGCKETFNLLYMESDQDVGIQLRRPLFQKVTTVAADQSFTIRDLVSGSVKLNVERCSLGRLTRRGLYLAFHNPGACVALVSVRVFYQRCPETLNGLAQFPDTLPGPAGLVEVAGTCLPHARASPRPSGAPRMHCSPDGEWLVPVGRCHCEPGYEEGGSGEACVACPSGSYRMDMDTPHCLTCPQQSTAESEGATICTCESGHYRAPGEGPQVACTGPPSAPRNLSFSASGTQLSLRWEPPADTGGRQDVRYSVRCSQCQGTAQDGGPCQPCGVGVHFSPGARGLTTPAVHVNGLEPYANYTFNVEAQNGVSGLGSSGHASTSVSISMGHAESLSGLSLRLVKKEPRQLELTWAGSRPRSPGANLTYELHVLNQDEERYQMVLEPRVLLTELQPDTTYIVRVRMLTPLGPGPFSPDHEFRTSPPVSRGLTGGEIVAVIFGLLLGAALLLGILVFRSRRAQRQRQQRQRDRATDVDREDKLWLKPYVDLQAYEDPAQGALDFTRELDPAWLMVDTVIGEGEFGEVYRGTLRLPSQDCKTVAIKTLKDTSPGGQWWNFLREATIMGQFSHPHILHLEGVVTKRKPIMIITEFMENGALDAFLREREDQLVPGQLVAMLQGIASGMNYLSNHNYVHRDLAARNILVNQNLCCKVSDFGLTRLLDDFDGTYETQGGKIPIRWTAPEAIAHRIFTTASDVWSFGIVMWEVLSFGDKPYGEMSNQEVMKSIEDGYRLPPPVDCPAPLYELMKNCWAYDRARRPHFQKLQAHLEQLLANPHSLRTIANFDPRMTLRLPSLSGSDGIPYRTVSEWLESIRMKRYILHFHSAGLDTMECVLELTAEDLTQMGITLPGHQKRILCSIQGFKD
Structure (SMILES),test,setting,quantity,value
CN1CCN(C(=O)c2ccc(NC(=O)Nc3ccc(N(C)c4ccnc(Nc5ccc(CS(C)(=O)=O)cc5)n4)cc3)cc2)CC1,"binding, competition with immobilised ligand",1 µM,remaining binding,56%
CC#CC(=O)N1CCC[C@H]1c1nc(-c2ccc(C(=O)Nc3ccccn3)cc2)c2c(N)nccn12,"enzyme activity, inhibitor",1 µM,inhibition,25%
Cc1ccc(NC(=O)c2ccnc(C(F)(F)F)c2)cc1-c1cc(OCCO)nc(N2CCOCC2)c1,"binding, competition with immobilised ligand",1 µM,remaining binding,83%
C=CC(=O)N1CCC([C@@H]2CCNc3c(C(N)=O)c(-c4ccc(Oc5ccccc5)cc4)nn32)CC1,cell-free assay,1 µM,inhibition,25%
CCCCC(=O)Nc1ccc(-c2ccc3ncn(CCC)c(=O)c3c2)cn1,"binding, competition with immobilised ligand",0.5 µM,remaining binding,80%
C1=C/COCc2cc(ccc2OCCN2CCCC2)Nc2nccc(n2)-c2cccc(c2)COC/1,binding,0.1 µM,remaining binding,93%
COc1ccc2oc(-c3ccc4nc(N)oc4c3)c/c(=N\c3ccccc3NC(=O)CCN)c2c1,binding,1 µM,remaining binding,101%
CC(C)S(=O)(=O)c1ccc2nccc(Nc3ccc4sc(C5CCCC5)nc4c3)c2c1,"enzyme activity, inhibitor",1 µM,activity vs control,100%
